Source: ChEMBL document CHEMBL5678818, “Discovery of potent SOS1 inhibitors that block RAS activation via disruption of the RAS-SOS1 interaction” (Proc Natl Acad Sci U S A, 2019)
Calls of active or inactive are those of the source. The rule behind the calls is not given here.

What was measured:
[1] = molecular target: SRSF protein kinase 1 (Homo sapiens) (UniProt Q96SB4); assay: Inhibition of SRPK1 (unknown origin) assessed as residual activity at 100 nM by KINOMEscan analysis relative to control
Chain of SRSF protein kinase 1 (Homo sapiens) (Q96SB4 whole entry): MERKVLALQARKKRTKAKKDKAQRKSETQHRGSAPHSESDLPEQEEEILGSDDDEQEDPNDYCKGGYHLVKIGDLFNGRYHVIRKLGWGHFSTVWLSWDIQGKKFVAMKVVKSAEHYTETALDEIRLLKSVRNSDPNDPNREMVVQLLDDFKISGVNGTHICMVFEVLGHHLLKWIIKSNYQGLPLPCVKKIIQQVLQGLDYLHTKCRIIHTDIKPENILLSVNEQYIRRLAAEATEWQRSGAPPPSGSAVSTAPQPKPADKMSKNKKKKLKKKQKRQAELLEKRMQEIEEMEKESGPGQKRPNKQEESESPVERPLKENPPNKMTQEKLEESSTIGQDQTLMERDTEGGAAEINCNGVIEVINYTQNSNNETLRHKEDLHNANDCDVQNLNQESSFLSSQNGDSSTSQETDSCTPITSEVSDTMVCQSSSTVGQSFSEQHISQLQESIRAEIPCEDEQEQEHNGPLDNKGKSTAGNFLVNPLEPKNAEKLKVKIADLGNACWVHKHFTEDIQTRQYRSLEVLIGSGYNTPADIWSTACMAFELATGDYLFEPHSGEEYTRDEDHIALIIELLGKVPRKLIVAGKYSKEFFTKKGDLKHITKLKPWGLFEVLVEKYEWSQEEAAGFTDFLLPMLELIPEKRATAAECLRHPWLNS

[2] = molecular target: Cyclin-dependent kinase 11B (Homo sapiens) (UniProt P21127); assay: Inhibition of CDK11 (unknown origin) assessed as residual activity at 100 nM by KINOMEscan analysis relative to control
Chain of Cyclin-dependent kinase 11B (Homo sapiens) (P21127 whole entry): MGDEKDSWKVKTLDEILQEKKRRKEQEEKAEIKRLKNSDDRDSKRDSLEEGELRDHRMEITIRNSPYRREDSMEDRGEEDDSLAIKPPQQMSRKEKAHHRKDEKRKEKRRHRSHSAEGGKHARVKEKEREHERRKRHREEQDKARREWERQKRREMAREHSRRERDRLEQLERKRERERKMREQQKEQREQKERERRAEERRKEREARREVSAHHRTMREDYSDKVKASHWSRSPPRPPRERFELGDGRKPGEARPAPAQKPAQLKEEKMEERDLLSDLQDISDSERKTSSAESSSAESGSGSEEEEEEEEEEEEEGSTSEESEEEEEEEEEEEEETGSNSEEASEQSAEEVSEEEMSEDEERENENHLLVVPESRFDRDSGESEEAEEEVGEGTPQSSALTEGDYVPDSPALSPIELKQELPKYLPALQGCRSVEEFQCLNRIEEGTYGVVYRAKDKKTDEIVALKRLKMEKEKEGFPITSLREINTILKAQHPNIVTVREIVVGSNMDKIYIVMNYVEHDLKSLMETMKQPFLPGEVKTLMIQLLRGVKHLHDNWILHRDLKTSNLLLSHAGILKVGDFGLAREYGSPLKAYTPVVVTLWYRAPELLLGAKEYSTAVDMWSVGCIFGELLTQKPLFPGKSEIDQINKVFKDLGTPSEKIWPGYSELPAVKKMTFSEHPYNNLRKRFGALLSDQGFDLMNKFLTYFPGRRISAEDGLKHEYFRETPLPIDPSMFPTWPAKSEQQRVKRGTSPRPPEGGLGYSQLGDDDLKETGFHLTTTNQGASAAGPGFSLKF

[3] = molecular target: Serine/threonine-protein kinase MARK1 (Homo sapiens) (UniProt Q9P0L2); assay: Inhibition of MARK1 (unknown origin) assessed as residual activity at 100 nM by KINOMEscan analysis relative to control
Chain of Serine/threonine-protein kinase MARK1 (Homo sapiens) (Q9P0L2 whole entry, looked up): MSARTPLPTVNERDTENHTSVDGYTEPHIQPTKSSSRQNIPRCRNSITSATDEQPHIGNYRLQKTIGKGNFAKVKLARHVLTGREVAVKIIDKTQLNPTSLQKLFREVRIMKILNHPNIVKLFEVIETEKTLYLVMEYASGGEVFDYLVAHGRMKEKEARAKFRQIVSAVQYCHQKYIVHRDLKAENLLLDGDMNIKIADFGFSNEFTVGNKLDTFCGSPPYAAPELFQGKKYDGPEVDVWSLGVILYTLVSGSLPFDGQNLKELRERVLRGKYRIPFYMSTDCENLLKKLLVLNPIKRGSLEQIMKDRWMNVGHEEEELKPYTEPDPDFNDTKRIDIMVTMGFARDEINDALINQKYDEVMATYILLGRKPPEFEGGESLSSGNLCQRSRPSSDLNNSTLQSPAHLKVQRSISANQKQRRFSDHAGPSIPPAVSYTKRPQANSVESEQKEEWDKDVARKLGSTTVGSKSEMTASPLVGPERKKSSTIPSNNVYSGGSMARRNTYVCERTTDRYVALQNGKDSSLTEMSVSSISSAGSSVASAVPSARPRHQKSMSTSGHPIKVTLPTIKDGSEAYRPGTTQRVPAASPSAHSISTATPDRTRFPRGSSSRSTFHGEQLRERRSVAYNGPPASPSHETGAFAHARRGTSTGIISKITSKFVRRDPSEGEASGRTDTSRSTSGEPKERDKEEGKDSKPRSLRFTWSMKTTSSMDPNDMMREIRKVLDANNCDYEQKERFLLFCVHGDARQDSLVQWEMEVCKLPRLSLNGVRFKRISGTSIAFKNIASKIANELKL

[4] = molecular target: Mitogen-activated protein kinase 4 (Homo sapiens) (UniProt P31152); assay: Inhibition of ERK4 (unknown origin) assessed as residual activity at 100 nM by KINOMEscan analysis relative to control
Chain of Mitogen-activated protein kinase 4 (Homo sapiens) (P31152 whole entry): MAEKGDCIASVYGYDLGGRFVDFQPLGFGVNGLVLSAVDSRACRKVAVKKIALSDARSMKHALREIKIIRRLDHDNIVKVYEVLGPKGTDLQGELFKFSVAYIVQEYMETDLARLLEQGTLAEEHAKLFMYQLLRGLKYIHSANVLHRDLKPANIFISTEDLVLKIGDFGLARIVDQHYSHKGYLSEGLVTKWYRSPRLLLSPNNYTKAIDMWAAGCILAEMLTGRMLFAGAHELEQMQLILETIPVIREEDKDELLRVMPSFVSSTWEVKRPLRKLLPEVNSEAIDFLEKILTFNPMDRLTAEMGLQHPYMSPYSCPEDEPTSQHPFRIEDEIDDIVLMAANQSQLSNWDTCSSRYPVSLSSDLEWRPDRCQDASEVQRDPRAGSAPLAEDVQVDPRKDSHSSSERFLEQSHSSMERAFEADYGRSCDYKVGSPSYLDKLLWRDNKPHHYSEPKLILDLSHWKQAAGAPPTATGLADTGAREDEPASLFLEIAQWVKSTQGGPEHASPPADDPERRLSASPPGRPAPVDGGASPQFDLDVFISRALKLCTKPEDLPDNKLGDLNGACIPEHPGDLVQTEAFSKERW

[5] = molecular target: Dual specificity protein kinase CLK3 (Homo sapiens) (UniProt P49761); assay: Inhibition of CLK3 (unknown origin) assessed as residual activity at 100 nM by KINOMEscan analysis relative to control
Chain of Dual specificity protein kinase CLK3 (Homo sapiens) (P49761 whole entry, looked up): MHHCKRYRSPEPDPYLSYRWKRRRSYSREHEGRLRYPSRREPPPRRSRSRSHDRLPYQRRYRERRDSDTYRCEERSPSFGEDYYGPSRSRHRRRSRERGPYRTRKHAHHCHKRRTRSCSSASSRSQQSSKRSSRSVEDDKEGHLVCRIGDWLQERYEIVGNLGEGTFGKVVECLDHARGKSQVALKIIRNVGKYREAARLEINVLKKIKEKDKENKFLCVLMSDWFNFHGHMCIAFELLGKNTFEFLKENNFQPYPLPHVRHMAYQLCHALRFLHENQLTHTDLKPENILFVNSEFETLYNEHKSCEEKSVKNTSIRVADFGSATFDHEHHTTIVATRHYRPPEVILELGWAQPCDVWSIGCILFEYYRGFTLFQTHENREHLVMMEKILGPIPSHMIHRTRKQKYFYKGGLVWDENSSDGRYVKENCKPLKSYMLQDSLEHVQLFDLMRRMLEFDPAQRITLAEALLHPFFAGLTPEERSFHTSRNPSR

[6] = molecular target: Serine/threonine-protein kinase 16 (Homo sapiens) (UniProt O75716); assay: Inhibition of STK16 (unknown origin) assessed as residual activity at 100 nM by KINOMEscan analysis relative to control
Chain of Serine/threonine-protein kinase 16 (Homo sapiens) (O75716 whole entry): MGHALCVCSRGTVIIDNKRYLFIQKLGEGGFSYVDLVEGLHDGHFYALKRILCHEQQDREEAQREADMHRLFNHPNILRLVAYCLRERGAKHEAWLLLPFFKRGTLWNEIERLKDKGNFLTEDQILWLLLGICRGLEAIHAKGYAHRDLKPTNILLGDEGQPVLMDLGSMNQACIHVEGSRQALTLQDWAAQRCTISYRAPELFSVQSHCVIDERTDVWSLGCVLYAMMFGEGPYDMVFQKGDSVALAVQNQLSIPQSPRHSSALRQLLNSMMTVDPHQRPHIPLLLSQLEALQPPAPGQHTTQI

[7] = molecular target: T1, Mitogen-activated protein kinase kinase kinase 6 (Homo sapiens) (UniProt O95382); assay: Inhibition of ASK2 (unknown origin) assessed as residual activity at 100 nM by KINOMEscan analysis relative to control
T1 sequence (whole entry): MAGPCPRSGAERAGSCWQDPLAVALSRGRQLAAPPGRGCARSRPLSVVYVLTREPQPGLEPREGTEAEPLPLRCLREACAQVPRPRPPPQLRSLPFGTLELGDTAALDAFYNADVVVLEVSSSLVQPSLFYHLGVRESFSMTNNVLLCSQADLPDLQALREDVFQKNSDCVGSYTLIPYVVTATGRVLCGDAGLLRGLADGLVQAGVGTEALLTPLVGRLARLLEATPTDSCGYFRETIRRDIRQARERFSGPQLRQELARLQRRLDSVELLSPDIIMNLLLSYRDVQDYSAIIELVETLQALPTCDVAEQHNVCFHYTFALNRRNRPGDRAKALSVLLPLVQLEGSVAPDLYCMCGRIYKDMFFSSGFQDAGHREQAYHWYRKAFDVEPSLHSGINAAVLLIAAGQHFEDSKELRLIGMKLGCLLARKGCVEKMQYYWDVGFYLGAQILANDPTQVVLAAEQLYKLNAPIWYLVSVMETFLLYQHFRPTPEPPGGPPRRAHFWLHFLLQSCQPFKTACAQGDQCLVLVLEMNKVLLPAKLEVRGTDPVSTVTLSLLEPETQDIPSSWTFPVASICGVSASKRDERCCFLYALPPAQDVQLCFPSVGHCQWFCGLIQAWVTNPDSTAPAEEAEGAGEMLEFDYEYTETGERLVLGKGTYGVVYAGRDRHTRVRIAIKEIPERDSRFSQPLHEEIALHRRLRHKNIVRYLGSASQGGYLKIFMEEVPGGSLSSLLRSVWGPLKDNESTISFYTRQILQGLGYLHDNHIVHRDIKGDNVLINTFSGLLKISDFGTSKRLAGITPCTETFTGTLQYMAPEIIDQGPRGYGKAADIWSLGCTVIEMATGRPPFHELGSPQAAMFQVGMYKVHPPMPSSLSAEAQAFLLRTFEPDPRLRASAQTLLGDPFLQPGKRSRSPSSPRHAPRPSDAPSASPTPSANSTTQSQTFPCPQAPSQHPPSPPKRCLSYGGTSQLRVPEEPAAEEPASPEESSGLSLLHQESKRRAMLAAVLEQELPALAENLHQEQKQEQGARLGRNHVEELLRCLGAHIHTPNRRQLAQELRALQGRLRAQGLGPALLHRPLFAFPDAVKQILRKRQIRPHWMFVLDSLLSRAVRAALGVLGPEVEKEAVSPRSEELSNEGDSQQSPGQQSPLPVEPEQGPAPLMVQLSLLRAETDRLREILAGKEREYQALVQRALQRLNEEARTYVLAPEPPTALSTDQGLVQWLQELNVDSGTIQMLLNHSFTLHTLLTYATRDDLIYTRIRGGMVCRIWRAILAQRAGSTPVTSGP

[8] = molecular target: T2, Serine/threonine-protein kinase ULK2 (Homo sapiens) (UniProt Q8IYT8); assay: Inhibition of ULK2 (unknown origin) assessed as residual activity at 100 nM by KINOMEscan analysis relative to control
T2 sequence (whole entry): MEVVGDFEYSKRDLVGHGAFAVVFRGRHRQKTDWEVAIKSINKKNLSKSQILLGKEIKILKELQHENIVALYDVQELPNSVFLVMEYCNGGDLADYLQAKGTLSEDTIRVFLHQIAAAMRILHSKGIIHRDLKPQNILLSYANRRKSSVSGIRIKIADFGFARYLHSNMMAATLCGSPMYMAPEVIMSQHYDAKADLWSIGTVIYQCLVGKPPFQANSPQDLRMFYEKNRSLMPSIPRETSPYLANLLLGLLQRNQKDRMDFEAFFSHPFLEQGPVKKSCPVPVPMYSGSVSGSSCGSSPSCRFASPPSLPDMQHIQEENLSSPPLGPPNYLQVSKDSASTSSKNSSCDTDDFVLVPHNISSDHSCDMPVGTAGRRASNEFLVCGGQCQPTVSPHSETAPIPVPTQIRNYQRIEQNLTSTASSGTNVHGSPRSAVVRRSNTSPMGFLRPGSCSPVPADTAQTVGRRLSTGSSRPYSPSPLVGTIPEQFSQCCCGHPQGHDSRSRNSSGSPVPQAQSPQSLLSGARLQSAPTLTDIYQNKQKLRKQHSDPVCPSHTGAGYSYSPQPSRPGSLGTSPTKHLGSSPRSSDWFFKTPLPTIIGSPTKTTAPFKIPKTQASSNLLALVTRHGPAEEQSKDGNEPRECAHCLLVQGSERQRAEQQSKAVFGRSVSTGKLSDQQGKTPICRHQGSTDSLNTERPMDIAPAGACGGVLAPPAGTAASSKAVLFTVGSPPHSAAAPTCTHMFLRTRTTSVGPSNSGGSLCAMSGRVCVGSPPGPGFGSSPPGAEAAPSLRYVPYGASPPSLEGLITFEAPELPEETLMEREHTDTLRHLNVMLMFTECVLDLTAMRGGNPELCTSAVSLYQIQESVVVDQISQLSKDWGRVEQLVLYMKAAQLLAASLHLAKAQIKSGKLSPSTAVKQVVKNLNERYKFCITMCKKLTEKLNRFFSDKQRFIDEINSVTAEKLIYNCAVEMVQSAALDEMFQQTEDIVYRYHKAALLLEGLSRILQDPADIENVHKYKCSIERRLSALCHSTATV

Calu-1 = assay: Effect on total ERK level in human Calu-1 cells incubated for 24 hrs by HTRF analysis; type: functional, cell-based
Summary of the method: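 Calu-1 cells carry two KRAS G12C alleles and were sourced from CLS. Total and pERK levels were both analyzed after compound treatment.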

SMILES	Activity [1] [%]	Activity [2] [%]	Activity [3] [%]	Activity [4] [%]	Activity [5] [%]	Activity [6] [%]	Activity [7] [%]	Activity [8] [%]	Activity (Calu-1)
COc1cc2ncnc(N[C@H](C)c3cccc4ccccc34)c2cc1OC	95	100	100	100	92	93	71	100	–
CNCc1ccccc1-c1csc([C@@H](C)Nc2nc(C)nc3cc(OC)c(OC)cc23)c1 [BAY-293]	–	–	–	–	–	–	–	–	inactive
